We go through eight compounds from ChEMBL document CHEMBL1125273, “Synthesis and biological evaluation of quinocarcin derivatives: thioalkyl-substituted quinones and hydroquinones” (J Med Chem, 1991).

Experiment [1] in a line: Antitumor activity in vivo in CD2F1 mice measured in terms of percent increase in lifespan calculated at a dose of 12.5 mg/kg intraperitoneally on day one. As to conditions: Mus musculus, ip, route intraperitoneal. It counts as functional. The procedure, abridged:
(§1)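 P388 lymphocytic leukemia cells (1×10^6) were implanted ip into CD2F1 mice (about 22 g), five mice per group. Drug was given ip from the day after implantation, either once (day 1) or daily on days 1–5. ILS = (T/C − 1) × 100, where T and C are the median survival times of treated and control mice.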

Experiment [2] has as its system Homo sapiens. The experiment can be described thus: Ratio of ILS tested compound/quinocarcin against human mammary carcinoma MX-1 cell line implanted subcutaneously in mice and the compound administered intravenously at a dose of 4.41 mg/kg on days 1-5. The conditions noted are these: route intravenous. It counts as functional.
The test system of experiment [3] is HeLa. In words: In vitro concentration required to inhibit the growth of HeLa S3 cells by 50%. It counts as functional, cell-based. As to conditions: Homo sapiens. The method in brief:
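HeLa S3 cells (5 × 10⁴) seeded in Eagle's MEM with 10% FBS and 0.06 mg/mL kanamycin; graded drug concentrations, diluted in growth medium, added 24 h after seeding. Incubated 72 h at 37 °C, humidified 5% CO₂. Monolayers then washed, detached with 0.05% trypsin/0.02% EDTA and counted electronically; IC50 taken as concentration giving 50% growth inhibition.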

The nature of experiment [4]: Antitumor activity in vivo in CD2F1 mice measured in terms of percent increase in lifespan calculated at a dose of 6.25 mg/kg intraperitoneally on days 1-5. As to conditions: Mus musculus, ip, route intraperitoneal. It counts as functional. The procedure, abridged:
as §1

A short description of experiment [5]: Ratio of the ILS tested compound/quinocarcin was determined in CD2F1 mice on days 1-5. It counts as functional, Mus musculus. The procedure, abridged:
(§2)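 CD2F1 mice (5 per group) received 10^6 P388 cells ip. Drug was given ip on day 1 or on days 1–5. ILS was taken as (T/C − 1) × 100 from median survival times, and each compound's ILS was divided by the ILS of quinocarcin.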

A short description of experiment [6]: Ratio of the ILS tested compound/quinocarcin was determined for day one in CD2F1 mice. It counts as functional, Mus musculus. The method in brief: as §2
In experiment [7] the test system is CCRF S-180. In words: Ratio of ILS tested compound/quinocarcin against murine sarcoma S-180 tumor cell line implanted subcutaneously in mice and the compound administered intravenously at a dose of 4.41 mg/kg on days 1-5. It counts as functional, Mus musculus. As to conditions: route intravenous.
Experiment [8] is described as follows: Antitumor activity in vivo in CD2F1 mice measured in terms of percent increase in lifespan calculated at a dose of 37.5 mg/kg intraperitoneally on day one. It counts as functional. As to conditions: Mus musculus, ip, route intraperitoneal. The procedure, abridged: as §1
Experiment [9] in a line: Antitumor activity in vivo in CD2F1 mice measured in terms of percent increase in lifespan calculated at a dose of 25 mg/kg intraperitoneally on day one. It counts as functional. The conditions noted are these: Mus musculus, ip, route intraperitoneal. The procedure, abridged: as §1
Experiment [10] is described as follows: Antitumor activity in vivo in CD2F1 mice measured in terms of percent increase in lifespan calculated at a dose of 12.5 mg/kg intraperitoneally on days 1-5. It counts as functional. The conditions noted are these: Mus musculus, ip, route intraperitoneal. The method in brief: as §1
Experiment [11] concerns Homo sapiens. In words: Ratio of ILS tested compound/quinocarcin against human mammary carcinoma MX-1 cell line implanted subcutaneously in mice and the compound administered intravenously at a dose of 9.35 mg/kg on days 1-5. It counts as functional. As to conditions: route intravenous.
Experiment [12] deals with Homo sapiens. The experiment can be described thus: Ratio of ILS tested compound/quinocarcin against human mammary carcinoma MX-1 cell line implanted subcutaneously in mice and the compound administered intravenously at a dose of 5.96 mg/kg on days 1-5. It counts as functional. The conditions noted are these: route intravenous.
Experiment [13] relates to CCRF S-180. In words: Ratio of ILS tested compound/quinocarcin against murine sarcoma S-180 tumor cell line implanted subcutaneously in mice and the compound administered intravenously at a dose of 12.5 mg/kg on days 1-5. It counts as functional, Mus musculus. As to conditions: route intravenous.
Experiment [14] can be described thus: Antitumor activity in vivo in CD2F1 mice measured in terms of percent increase in lifespan calculated at a dose of 50 mg/kg intraperitoneally on day one. It counts as functional. As to conditions: Mus musculus, ip, route intraperitoneal. The method in brief:
as §1

A short description of experiment [15]: Antitumor activity in vivo in CD2F1 mice measured in terms of percent increase in lifespan calculated at a dose of 3.13 mg/kg intraperitoneally on days 1-5. It counts as functional. As to conditions: Mus musculus, ip, route intraperitoneal. The method in brief: as §1
In experiment [16] the test system is CCRF S-180. In words: Ratio of ILS tested compound/quinocarcin against murine sarcoma S-180 tumor cell line implanted subcutaneously in mice and the compound administered intravenously at a dose of 3.13 mg/kg on days 1-5. It counts as functional, Mus musculus. The conditions noted are these: route intravenous.
The test system of experiment [17] is Homo sapiens. In words: Ratio of ILS tested compound/quinocarcin against human mammary carcinoma MX-1 cell line implanted subcutaneously in mice and the compound administered intravenously at a dose of 2.97 mg/kg on days 1-5. It counts as functional. The conditions noted are these: route intravenous.
The subject of experiment [18] is Homo sapiens. In words: Ratio of ILS tested compound/quinocarcin against human mammary carcinoma MX-1 cell line implanted subcutaneously in mice and the compound administered intravenously at a dose of 4.67 mg/kg on days 1-5.c means number of cured mice. It counts as functional. As to conditions: route intravenous.
A short description of experiment [19]: Antitumor activity in vivo in CD2F1 mice measured in terms of percent increase in lifespan calculated at a dose of 6.25 mg/kg intraperitoneally on day one. It counts as functional. The conditions noted are these: Mus musculus, ip, route intraperitoneal. The method in brief: as §1
For experiment [20], the system named is St-4. The experiment can be described thus: Ratio of ILS tested compound/quinocarcin against St-4 tumor cell line implanted subcutaneously in mice and the compound administered intravenously at a dose of 5.58 mg/kg on days 1-5. It counts as functional, Homo sapiens. The conditions noted are these: route intravenous.
Experiment [21] concerns CCRF S-180. In words: Ratio of ILS tested compound/quinocarcin against murine sarcoma S-180 tumor cell line implanted subcutaneously in mice and the compound administered intravenously at a dose of 5.85 mg/kg on days 1-5. It counts as functional, Mus musculus. As to conditions: route intravenous.
Experiment [22] has as its system Co-3. In words: Ratio of ILS tested compound/quinocarcin against Co-3 tumor cell line implanted subcutaneously in mice and the compound administered intravenously at a dose of 9.18 mg/kg on days 1-5. It counts as functional, Homo sapiens. The conditions noted are these: route intravenous.
Experiment [23] deals with Co-3. The experiment can be described thus: Ratio of ILS tested compound/quinocarcin against Co-3 tumor cell line implanted subcutaneously in mice and the compound administered intravenously at a dose of 5.58 mg/kg on days 1-5. It counts as functional, Homo sapiens. The conditions noted are these: route intravenous.
Experiment [24] relates to Homo sapiens. The experiment can be described thus: Ratio of ILS tested compound/quinocarcin against human mammary carcinoma MX-1 cell line implanted subcutaneously in mice and the compound administered intravenously at a dose of 3.55 mg/kg on days 1-5. It counts as functional. The conditions noted are these: route intravenous.
In experiment [25] the test system is St-4. The experiment can be described thus: Ratio of ILS tested compound/quinocarcin against St-4 tumor cell line implanted subcutaneously in mice and the compound administered intravenously at a dose of 9.18 mg/kg on days 1-5. As to conditions: route intravenous. It counts as functional, Homo sapiens.
Experiment [26] relates to Homo sapiens. In words: Ratio of ILS tested compound/quinocarcin against human mammary carcinoma MX-1 cell line implanted subcutaneously in mice and the compound administered intravenously at a dose of 5.58 mg/kg on days 1-5.c means number of cured mice. It counts as functional. As to conditions: route intravenous.
Experiment [27] concerns CCRF S-180. In words: Ratio of ILS tested compound/quinocarcin against murine sarcoma S-180 tumor cell line implanted subcutaneously in mice and the compound administered intravenously at a dose of 6.25 mg/kg on days 1-5. It counts as functional, Mus musculus. The conditions noted are these: route intravenous.
The test system of experiment [28] is Homo sapiens. In words: Ratio of ILS tested compound/quinocarcin against human mammary carcinoma MX-1 cell line implanted subcutaneously in mice and the compound administered intravenously at a dose of 12.7 mg/kg on days 1-5.c means number of cured mice. The conditions noted are these: route intravenous. It counts as functional.
Experiment [29] in a line: Antitumor activity in vivo in CD2F1 mice measured in terms of percent increase in lifespan calculated at a dose of 200 mg/kg intraperitoneally on day one. The conditions noted are these: Mus musculus, ip, route intraperitoneal. It counts as functional. The method in brief:
as §1

≈ marks a conversion by molar mass, not a printed value. Where only a bound is given, the exact number is not on record here.

On to `CSC1=C(SC)C(=O)C2=C(C[C@H]3[C@H]4[C@H](C(=O)O)C[C@@H](C(C#N)N3[C@H]2CO)N4C)C1=O` (stereo not given in full), for which, in experiment [1], the increase in life span (ILS) (as a rule, the gain in survival time of treated over control animals, in per cent) at 12.5 mg/kg was 53%. Also, the T/C was found to be 0.67 in [2] and 1.06 in experiment [7]. Further, the concentration for half-maximal inhibition (IC50) (usually the midpoint of a concentration-inhibition curve) in [3] came out at 0.13 µg/mL (≈ 0.289 µM). In addition, the ILS at 6.25 mg/kg in experiment [4] was 71%. Besides, the results for the R in experiment [5] and in experiment [6] were 0.59 and 1.23, respectively.

On to `COc1c2c(c(OC)c(SC(C)C)c1SC(C)C)[C@@H]1COC3[C@@H]4C[C@@H](C(=O)O)[C@H]([C@H](C2)N31)N4C` (stereo not given in full), for which the increase in lifespan (ILS) at 37.5 mg/kg in experiment [8] is 9%. The same compound came in with an IC50 in experiment [3] of 0.05 µg/mL (≈ 0.0983 µM).

With `CC(C)SC1=C(SC(C)C)C(=O)C2=C(C[C@H]3[C@H]4[C@H](C(=O)O)C[C@@H](C(C#N)N3[C@H]2CO)N4C)C1=O` (stereo not given in full), the increase in lifespan (ILS) at 25 mg/kg in experiment [9] is 65%. Besides, the ILS at 12.5 mg/kg in experiment [10] was 119%. In experiment [3], this compound showed an IC50 of 0.012 µg/mL (≈ 0.0237 µM). In addition, the figures for the T/C in experiment [11], in experiment [12] and in experiment [13] were 0.22, 0.83 and 0.37, respectively. In addition, the R in [5] is given as 1.35; in experiment [6], 1.48.

Turning to `COc1c2c(c(OC)c(SC(C)C)c1SC(C)C)[C@H](CO)N1C(C#N)[C@@H]3C[C@@H](C(=O)O)[C@H]([C@@H]1C2)N3C` (stereo not given in full), the ILS at 50 mg/kg in experiment [14] is 7%. In addition, in experiment [3], the IC50 turned out to be 0.17 µg/mL (≈ 0.317 µM).

Regarding `CC(C)SC1=C(SC(C)C)C(=O)C2=C(C[C@H]3[C@H]4[C@H](C(=O)O)C[C@@H](C5OC[C@@H]2N53)N4C)C1=O` (stereo not given in full), half-maximal inhibition in [3] (IC50) required 0.0019 µg/mL (≈ 0.00397 µM). Also, the increase in lifespan (ILS) at 3.13 mg/kg in experiment [15] was 98%. For the same compound, the T/C is on record as 0.73 in experiment [16], 0.046 in experiment [17] and 0 in [18]. In addition, the ILS at 6.25 mg/kg in experiment [19] was 69%. In addition, the figures for the R in experiment [5] and in experiment [6] were 1.11 and 1.57, respectively.

`CSC1=C(SC)C(=O)C2=C(C[C@H]3[C@H]4[C@H](C(=O)O)C[C@@H](C5OC[C@@H]2N53)N4C)C1=O` (stereo not given in full) gave an IC50 in experiment [3] of 0.019 µg/mL (≈ 0.045 µM). Besides, the T/C came to 0.56 in experiment [20]; 0.86 in experiment [21]; 0.21 in [22]; 0.43 in experiment [23]; 0.21 in [24]; 0.2 in experiment [25]. Moreover, in [26], the T/C was 0.006. In addition, in experiment [15], the ILS at 3.13 mg/kg was 91%. The ILS at 6.25 mg/kg in experiment [19] is 48%. Besides, the values for the R in [5] and in experiment [6] were 0.88 and 1.85, respectively.

Consider `CSc1c(O)c2c(c(O)c1SC)[C@H](CO)N1C(C#N)[C@@H]3C[C@@H](C(=O)O)[C@H]([C@@H]1C2)N3C` (stereo not given in full), for which the T/C in experiment [2] is listed as 0.067; in experiment [27], 0.4; in experiment [28], 0. 0.09 µg/mL (≈ 0.199 µM) corresponded to half-maximal inhibition in experiment [3] (IC50). Besides, the ILS at 3.13 mg/kg in [15] was 92%. The increase in lifespan (ILS) at 6.25 mg/kg in [19] was 47%. Moreover, the R was 0.86 in [5] and 1.09 in experiment [6].

Compound `CCOC(=O)CSc1c(O)c2c(c(O)c1SCC(=O)OCC)[C@H](CO)N1C(C#N)[C@@H]3C[C@@H](C(=O)O)[C@H]([C@@H]1C2)N3C` (stereo not given in full) displayed an IC50 in experiment [3] above 10 µg/mL. The ILS at 200 mg/kg in experiment [29] was 37%. Further, in experiment [6], the R is given as 0.9.
